Measurements taken from ChEMBL document CHEMBL4602675, “The Marine Natural Product Manzamine A Inhibits Cervical Cancer by Targeting the SIX1 Protein” (J Nat Prod, 2020).
The source made the active and inactive calls. No cut-off for these calls is given here.

Legend:
[1] = tested on: C-33-A; assay: Antiproliferative activity against human C33A cells assessed as reduction in cell viability after 24 hrs by CellTiter-Glo assay; format: functional, cell-based
Summary of the method: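 ATP-based luminescent viability readout. Cells were grown in DMEM with 10% FBS, 2 mM L-glutamine and penicillin-streptomycin at 37 °C, 5% CO2. 2 × 10^4 cells/well were seeded, then exposed the next day to 0–40 μM for 24, 48 or 72 h. % viability = 100 × treated/control. IC50 was fitted from a sigmoid dose-response curve. Run at least three times in quadruplicate; mean ± SEM.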

[2] = tested on: SiHa; assay: Effect on total-Rb in human SiHa cells assessed decrease in Rb protein level at 2 to 4 uM after 48 hrs by Western blot analysis; format: ADME, cell-based
Summary of the method: (§1)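 Cells were seeded at 1 × 10^6 per 100 mm dish and treated next day with 2 or 4 μM for 48 h. They were trypsinised, PBS-washed and lysed in RIPA with protease inhibitors. Equal protein was run on SDS-PAGE and transferred to PVDF. Primary antibodies were used at 1:500, with BSA 3% for blocking and antibodies for CK2α, Rb and pRb, otherwise 5% milk in TBST. HRP secondary at 1:2000, chemiluminescence detection.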

[3] = tested on: C-33-A; assay: Cell cycle arrest in human C33A cells assessed as accumulation at Sub G1 phase at 4 uM after 72 hrs by propidium iodide staining based flow cytometric analysis (reference value: 0.7%); format: functional
Summary of the method: (§2)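 Cells in DMEM/10% FBS at 37 °C, 5% CO2 were given 4 μM for 24, 48 or 72 h, with DMSO as control. After trypsinization they were fixed in chilled 70% ethanol on ice for 30 min, treated with RNase A (1 mg/mL) for 30 min at room temperature, and stained with PI (20 μg/mL). At least 10 000 events were read by flow cytometry to give sub-G1, G0/G1, S and G2/M fractions; mean ± SEM.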

[4] = tested on: C-33-A; assay: Cell cycle arrest in human C33A cells assessed as accumulation at G0/G1 phase at 4 uM after 72 hrs by propidium iodide staining based flow cytometric analysis (reference value: 60%); format: functional; summary of the method: as §2
[5] = tested on: SiHa; assay: Cell cycle arrest in human SiHa cells assessed as accumulation at G0/G1 phase at 4 uM after 24 hrs by propidium iodide staining based flow cytometric analysis (reference value: 69.9%); format: functional; summary of the method: as §2
[6] = tested on: SiHa; assay: Cell cycle arrest in human SiHa cells assessed as accumulation at G0/G1 phase at 4 uM after 48 hrs by propidium iodide staining based flow cytometric analysis (reference value: 72.7%); format: functional; summary of the method: as §2
[7] = tested on: SiHa; assay: Cell cycle arrest in human SiHa cells assessed as accumulation at G0/G1 phase at 4 uM after 72 hrs by propidium iodide staining based flow cytometric analysis (reference value: 72.8%); format: functional; summary of the method: as §2
[8] = tested on: HeLa; assay: Cell cycle arrest in human HeLa cells assessed as accumulation at Sub G1 phase at 4 uM after 48 hrs by propidium iodide staining based flow cytometric analysis (reference value: 2.1%); format: functional; summary of the method: as §2
[9] = tested on: HeLa; assay: Cell cycle arrest in human HeLa cells assessed as accumulation at G0/G1 phase at 4 uM after 48 hrs by propidium iodide staining based flow cytometric analysis (reference value: 69.6%); format: functional; summary of the method: as §2
[10] = tested on: HeLa; assay: Cell cycle arrest in human HeLa cells assessed as accumulation at Sub G1 phase at 4 uM after 72 hrs by propidium iodide staining based flow cytometric analysis (reference value: 3.5%); format: functional; summary of the method: as §2
[11] = tested on: Ca-Ski; assay: Cell cycle arrest in human CaSki cells assessed as accumulation at G0/G1 phase at 4 uM after 24 hrs by propidium iodide staining based flow cytometric analysis (reference value: 56%); format: functional; summary of the method: as §2
[12] = tested on: Ca-Ski; assay: Cell cycle arrest in human CaSki cells assessed as accumulation at G2/M phase at 4 uM after 72 hrs by propidium iodide staining based flow cytometric analysis (reference value: 15.2%); format: functional
[13] = tested on: C-33-A; assay: Induction of apoptosis in human C33A cells assessed as viable cells at 4 uM after 24 hrs by Annexin V-FITC/PI double staining based flow cytometric analysis (reference value: 93.3%); format: functional; details: read-out: Activity
[14] = tested on: HeLa; assay: Induction of apoptosis in human HeLa cells assessed as viable cells at 4 uM after 24 hrs by Annexin V-FITC/PI double staining based flow cytometric analysis (reference value: 85.2%); format: functional; details: read-out: Activity
[15] = tested on: Ca-Ski; assay: Induction of apoptosis in human CaSki cells assessed as viable cells at 4 uM after 48 hrs by Annexin V-FITC/PI double staining based flow cytometric analysis (reference value: 81.6%); format: functional; details: read-out: Activity
[16] = tested on: SiHa; assay: Cell cycle arrest in human SiHa cells assessed as decrease in accumulation at S phase at 4 uM incubated up to 72 hrs by propidium iodide staining based flow cytometric analysis; format: functional
Summary of the method: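 Cells in DMEM with 10% FBS, 2 mM L-glutamine, pen-strep, 37 °C, 5% CO2; seeded and left overnight, then treated at 4 μM with DMSO as control. Harvested by trypsin at 24, 48 or 72 h, fixed in chilled 70% ethanol 30 min on ice, RNase A (1 mg/mL) 30 min at room temperature, PI (20 μg/mL). Flow cytometry, ≥10 000 events, G0/G1, S, G2/M fractions; mean ± SEM.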

[17] = tested on: Ca-Ski; assay: Induction of apoptosis in human CaSki cells assessed as apoptotic cells at 4 uM after 48 hrs by Annexin V-FITC/PI double staining based flow cytometric analysis (reference value: […]); format: functional
[18] = target: T1, Protein E7 (Human papillomavirus 16) (UniProt P03129); assay: Inhibition of Human papillomavirus type16 derived E7 in human CaSki cells assessed as decrease in cyclin-D1 protein expression at 2 to 4 uM after 48 hrs by Western blot analysis; format: cell-based; details: Ca-Ski; summary of the method: as §1
T1 sequence (whole entry): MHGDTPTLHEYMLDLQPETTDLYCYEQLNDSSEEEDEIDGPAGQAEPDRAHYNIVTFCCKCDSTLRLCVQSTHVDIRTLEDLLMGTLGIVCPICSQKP

[19] = target: Protein E6 (human papillomavirus 18) (UniProt P06463); assay: Inhibition of Human papillomavirus type18 derived E6 in human HeLa cells assessed as increase in p21 protein expression at 2 to 4 uM after 48 hrs by Western blot analysis; format: cell-based; summary of the method: as §1
[20] = tested on: C-33-A; assay: Cell cycle arrest in human C33A cells assessed as increase in p53 protein expression at 2 to 4 uM after 48 hr by Western lot analysis; format: functional, cell-based
Summary of the method: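 Western blot. 1 × 10^6 cells were seeded per 100 mm dish and exposed the next day to 2 or 4 μM for 48 h. Cells were trypsinized and lysed in RIPA buffer with protease inhibitors. Equal protein was run on SDS-PAGE and transferred to PVDF, which was blocked in 5% milk/TBST. Anti-p53 and anti-p21 (also GAPDH) were used at 1:500 and HRP secondary at 1:2000; chemiluminescent detection.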

[21] = target: Casein kinase II subunit alpha (Homo sapiens) (UniProt P68400); assay: Potency index, ratio for inhibition activity of apigenin to test compound for inhibition of CK2alpha in human HeLa cells after 48 hrs by Western blot analysis; format: cell-based
Summary of the method: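 Cells plated at 1 × 10^6 per 100 mm dish and treated next day for 48 h with test compound (2 or 4 μM) or apigenin (10, 20 or 40 μM). RIPA lysates with protease inhibitors; equal protein loaded for SDS-PAGE, then PVDF transfer. Blocked in 5% milk/TBST (3% BSA for CK2α); anti-SIX1 or anti-CK2α 1:500, HRP secondary 1:2000; chemiluminescent detection.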

Sequence of Casein kinase II subunit alpha (Homo sapiens) (P68400 whole entry, looked up): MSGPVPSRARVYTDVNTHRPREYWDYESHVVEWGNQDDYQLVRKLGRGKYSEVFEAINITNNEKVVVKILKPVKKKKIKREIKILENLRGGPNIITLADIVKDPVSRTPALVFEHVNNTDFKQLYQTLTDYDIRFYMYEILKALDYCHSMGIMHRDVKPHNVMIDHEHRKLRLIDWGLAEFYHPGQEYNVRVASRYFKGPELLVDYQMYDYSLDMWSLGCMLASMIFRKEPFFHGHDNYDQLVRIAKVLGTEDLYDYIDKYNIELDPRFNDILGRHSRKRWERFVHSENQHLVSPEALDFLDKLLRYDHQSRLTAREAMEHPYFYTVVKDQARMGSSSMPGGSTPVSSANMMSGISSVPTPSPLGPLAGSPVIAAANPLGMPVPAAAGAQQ
Sequence of Protein E6 (human papillomavirus 18) (P06463 whole entry): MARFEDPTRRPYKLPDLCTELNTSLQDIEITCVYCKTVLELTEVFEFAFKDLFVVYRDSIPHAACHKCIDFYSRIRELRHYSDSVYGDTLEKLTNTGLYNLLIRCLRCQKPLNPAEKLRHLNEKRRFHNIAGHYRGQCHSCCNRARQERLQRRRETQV

O[C@]12C=C(c3nccc4c3[nH]c3ccccc34)[C@@H]3CCN(CCCC/C=C\CC1)C[C@@]31C[C@@H]3/C=C\CCCCN3[C@H]12 [MANZAMINE A]
IC50 [1]: 5.2 µM | Activity [2]: Toxic | Activity [3]: 31.3% | Activity [4]: 34.2% | Activity [5]: 85.3% | Activity [6]: 86.4% | Activity [7]: 78.6% | Activity [8]: 5.1% | Activity [9]: 63.9% | Activity [10]: 24.3% | Activity [11]: 77.6% | Activity [12]: 10.2% | viability at 4 µM [13]: 72.7% | viability at 4 µM [14]: 81.7% | viability at 4 µM [15]: 76.9% | Activity [16]: Active | Activity [17]: 23.2% | inhibition [18]: Active | inhibition [19]: inactive | Activity [20]: inactive | Ratio [21]: 10
